Source: PubChem BioAssay (several laboratories)
CSC inhib – cancer stem cell viability inhibitors, primary screen, luminescence. cancer stem cell-like cells viability. inhibition, % at 7.5 µM. actives 1.1% (n = 300,000); in the data active = inhibition above about 75%; inconclusive = no clear call, values can overlap the other calls; tested in HMLE shEcad cells
SKKanGAS inh – S. pyogenes SKKanGAS growth inhibitors in kanamycin, primary screen, streptokinase expression inhibitor project, SKKanGAS strain, BacTiter-Glo luminescence. 6 h. actives 1.3% (n = 300,000). AID 1662, 2009. inhibition, % at 7.5 µM;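 active = mean replicate score, as percent of positive control median, at least 50; inconclusive = mean below 50 but one replicate at or above 50; inactive = mean and every replicate below 50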;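 note: strain carries kanamycin resistance gene driven by streptokinase promoter and grows in 40 µg/ml kanamycin; loss of luminescence reflects streptokinase promoter inhibition or plain growth inhibition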
Mdm2-MdmX inh – inhibitors of human Mdm2-MdmX association, primary screen, cell-based, luminescence, split luciferase, SaOS-2, uHTS. inhibition, % at 8 µM. SaOS-2 split-luciferase Mdm2/MdmX complementation. actives 3% (n = 330,000);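 active = inhibition of at least 50% at 8 µM in the primary screen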
Target sequence (O15151 whole entry, looked up): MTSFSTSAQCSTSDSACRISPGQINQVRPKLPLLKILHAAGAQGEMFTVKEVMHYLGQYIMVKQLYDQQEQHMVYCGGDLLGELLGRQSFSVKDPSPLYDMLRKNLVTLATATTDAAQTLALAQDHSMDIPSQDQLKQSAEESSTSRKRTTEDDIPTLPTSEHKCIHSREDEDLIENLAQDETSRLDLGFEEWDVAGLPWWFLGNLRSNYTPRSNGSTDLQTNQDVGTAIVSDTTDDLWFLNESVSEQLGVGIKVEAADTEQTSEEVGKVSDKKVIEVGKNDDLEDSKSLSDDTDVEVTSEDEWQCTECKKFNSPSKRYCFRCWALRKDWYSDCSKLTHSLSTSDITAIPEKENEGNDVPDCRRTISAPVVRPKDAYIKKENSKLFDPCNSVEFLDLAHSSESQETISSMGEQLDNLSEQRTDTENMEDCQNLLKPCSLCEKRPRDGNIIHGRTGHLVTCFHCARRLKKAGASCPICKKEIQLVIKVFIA
Target sequence (Q00987 whole entry, looked up): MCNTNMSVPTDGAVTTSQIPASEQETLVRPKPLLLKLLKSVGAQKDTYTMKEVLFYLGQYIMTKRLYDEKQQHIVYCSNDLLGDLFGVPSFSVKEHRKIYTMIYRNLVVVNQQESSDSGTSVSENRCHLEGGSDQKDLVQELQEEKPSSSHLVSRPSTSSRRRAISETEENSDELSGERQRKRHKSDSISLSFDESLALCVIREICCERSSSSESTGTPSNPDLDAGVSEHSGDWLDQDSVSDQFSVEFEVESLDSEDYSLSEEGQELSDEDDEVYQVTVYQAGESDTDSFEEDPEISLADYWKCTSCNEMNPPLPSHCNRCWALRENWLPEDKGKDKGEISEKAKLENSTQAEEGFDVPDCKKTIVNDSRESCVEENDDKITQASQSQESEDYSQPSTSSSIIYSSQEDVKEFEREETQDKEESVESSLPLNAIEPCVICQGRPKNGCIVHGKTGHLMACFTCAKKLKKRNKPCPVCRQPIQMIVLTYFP
Calb FLC – C. albicans growth inhibition with fluconazole, primary screen, CaCi-2 strain, Alamar Blue fluorescence. C. albicans CaCi-2 (fluconazole-resistant clinical isolate) + fluconazole, 48 h. growth inhibition, % (concentration not given with the values). actives 0.57% (n = 300,000);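 active = growth inhibition above about 58% in most replicates, limit read from the data, passing the limit was not always enough; inconclusive = exactly half the replicates above a set limit; inactive = most replicates below a set limit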;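 note: all wells also contain fluconazole at 8 µg/ml as a sub-toxic cotreatment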
Beta apoptosis – inhibitors of cytokine-induced beta cell apoptosis, primary screen, luminescence; INS-1E cytokine-induced death, ATP luminescence, 48 h; percent of positive-control rescue, neutral wells zero; protection from apoptosis, % (no concentration beside the values); actives 0.8% (n = 300,000); AID 435005, 2010;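 active = Every replicate reaches about 75%, or at least half do and their mean reaches it too, limit read from the data; inconclusive = At least half of replicates reach the limit but their mean does not; inactive = Under half of replicates reach the limit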;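 note: higher means more ATP so stronger rescue from cytokine killing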
T cruzi repl – inhibitors of intracellular T. cruzi growth, primary screen, luminescence, NIH3T3 host cells. T. cruzi beta-gal in NIH3T3, 90 h. inhibition, % (test concentration not listed). actives 1.4% (n = 300,000). AID 1885, 2009;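 active = mean inhibition across valid replicates above about 55%, limit read from the data; inconclusive = mean below that limit but half or more replicates reach it; inactive = mean below it, under half of replicates reach it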;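 note: signal also drops with host cell toxicity which is not excluded here; higher percent means less beta-gal luminescence so fewer parasites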
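Read-out: Parasite load inhibition, % | Test system: Mouse NIH/3T3 fibroblasts infected with β-gal-expressing T. cruzi Tulahuen C4 | Amount: 5,000 cells/well | Medium: DMEM, 2% fetal bovine serum | Signal: GalScreen β-gal luminescence, detergent lysis, 60 min | Timing: 3 h attach, ≥90 h co-culture | Also added: Tulahuen C4 trypomastigotes, 5000/well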
A number is an active result; 0 = inactive; ? = inconclusive; - = not tested or not shown; ! = repeats disagree. Sampled rows, rich in hits. Any-hit rate of the full collection: about 5.7%.

SMILES	CSC inhib	SKKanGAS inh	Mdm2-MdmX inh	Calb FLC	Beta apoptosis	T cruzi repl
COC(=O)c1ccc(OS(=O)(=O)c2ccc(NC(C)=O)cc2)cc1	0	0	0	0	0	0
COc1ccc2[nH]c3c(c2c1)CCN1C(=O)C(CC(=O)NCCN2CCOCC2)C[C@H](C(=O)N2CCCCC2)[C@@]31CCc1ccccc1 (some centres not stated)	-	-	0	-	-	-
Cc1ccc(CNC(=O)c2ccc3c(=O)[nH]c4c(C(=O)NCC5CCCO5)sc(=S)n4c3c2)cc1 (configuration not stated)	0	56	0	0	0	0
CCn1nc(NC(=O)c2ccncc2)c2cc3cc(C)ccc3nc21	0	91	0	0	0	0
O=C(COc1ccc2ccccc2c1)NNC(=O)Cc1ccccc1	0	0	-	0	0	0
c1ccc(-c2nnc(-c3ccccn3)nc2NC2CCCCC2)cc1	0	104	0	0	96	0
COc1ccc2ccccc2c1CNC(C)CCc1ccccc1 (configuration not stated)	0	0	0	?	-	56
CCOc1ccc(OCCn2c(=S)[nH]c3c(N)ncnc32)cc1	0	0	0	0	0	0
CN(c1ccc(C(=O)N2CCN(Cc3ccccc3)CC2)cc1)S(=O)(=O)c1ccc(Cl)cc1	0	0	0	0	0	0
O=C(/C=C/c1ccc(F)cc1)Nc1cc(S(=O)(=O)N2CCOCC2)ccc1N1CCCC1	0	0	0	0	0	0
O=C(CNc1ccc2ccccc2c1)N/N=C/c1ccc([N+](=O)[O-])o1	0	83	0	0	0	68
CCN(CC)CCCNc1nc(N)c([N+](=O)[O-])c(N2CCCCCC2)n1	0	66	0	0	0	0
O=C(N/N=C/c1ccccc1O)NC12CC3CC(CC(C3)C1)C2	0	84	0	0	0	0
S=C(NCc1ccccc1)N1CCn2cccc2C1c1cccnc1 (configuration not stated)	-	0	-	0	-	59
CCOC(=O)C1=C(C)NC2=C(C(=O)c3ccccc32)C1c1ccc([N+](=O)[O-])o1 (configuration not stated)	0	57	0	0	0	58
Cc1ccc(NC(=O)CCC(=O)N/N=C/c2ccc([N+](=O)[O-])o2)cc1C	0	0	0	0	?	61
COc1cc2c(cc1OC)CN(c1nc(CN3CCCC3)nc3sc(C)c(C)c13)CC2	0	0	0	0	0	69
CN(Cc1ccccc1C#N)S(=O)(=O)c1cccs1	0	0	0	0	-	0
CC[C@H](C)[C@@H](C(=O)NCCCCCCCCCCC(=O)N1CCN(C(=O)OC(C)(C)C)CC1)n1cc(CCCCCNC(=O)OC(C)(C)C)nn1	0	-	0	-	101	-
O=C(CSc1nnc(NC(=O)C2CC2)s1)NCc1ccco1	-	0	0	0	0	0
O=c1cc(-c2ccccc2)[nH]n1-c1nc2ccccc2s1	98.0	81.6	0	0	0	0
COc1ccc(CN2C(=NC(=O)C3CCCO3)SC3CS(=O)(=O)CC32)cc1 (configuration not stated)	0	0	0	0	0	0
Cc1cccc(CSc2ncnc3c2cnn3Cc2ccccc2)c1	0	76	0	0	0	0
COc1ccc(Cc2nc3c4c(ncn3n2)Oc2ccc3ccccc3c2C4c2ccc(OC)c(OC)c2)cc1 (configuration not stated)	0	0	0	0	0	57
C/C(NC(=O)c1cccc(F)c1)=C1/C(=O)C[C@@H]2[C@H]1C2(C)C	92	0	0	0	0	0
SMILES	CSC inhib	SKKanGAS inh	Mdm2-MdmX inh	Calb FLC	Beta apoptosis	T cruzi repl
CC(=O)Nc1ccc(OCC(O)CN2CCN(c3ccc(C)c(Cl)c3)CC2)cc1 (configuration not stated)	120	0	0	0	0	0
O=C(COC(=O)C1CC1)Nc1c(Cl)cccc1C(F)(F)F	0	0	0	0	0	0
O=C(O)c1ccccc1C(=O)Nc1ccc(-c2csc(-c3ccccc3)n2)cc1	0	0	-	0	0	0
Cc1ccc(OCCNC(=O)CCNS(=O)(=O)c2ccc3ccccc3c2)cc1	0	-	0	-	0	-
O=C1[C@@H]2CSCN2C(=O)CN1Cc1c(F)cccc1Cl	0	0	0	0	0	0
Cn1c(N=Nc2ccccc2)nc2ccccc21	0	0	0	0	0	0
C=CCN(CC=C)C(=S)NC(=O)c1ccc(-c2ccccc2)cc1	0	0	0	0	0	55
C=C(CC[C@@H](O)C(C)(C)O)[C@H]1CC[C@]2(C)[C@@H]1CCC1[C@@]3(C)CCC(=O)C(C)(C)C3CC[C@]12C (some centres not stated)	109	-	0	-	0	-
CCn1c2ccccc2c2cc(NC(=O)CN(C)CC(=O)Nc3ccc(N4CCOCC4)cc3)ccc21	80	0	0	0	0	0
COc1ccc(N(C)C(=O)c2cc3c(Cl)nc4ccccc4c3s2)cc1	-	0	0	0	0	0
Cc1ccc2c(c1)S/C(=C/c1ccc[n+](CCO)c1)N2C	0	0	0	?	99	61
CC(=O)N1CCc2c(sc(NC(=O)Cc3ccc(C)cc3C)c2C#N)C1	0	0	0	0	0	0
C=CCn1c(=O)c2ccccc2n2c(SCC(=O)NCC)nnc12	0	0	0	0	0	0
O=C(N/N=C/c1cc([N+](=O)[O-])ccc1O)C1C2CCCCC21 (configuration not stated)	0	0	0	101	0	0
CCOc1ccc(S(=O)(=O)c2c(C(=O)c3ccccc3)cnc3cc4c(cc23)OCCO4)cc1	0	0	0	0	0	71
COc1ccc(C(=O)/C=C/C(=O)N(CC(=O)NC2CCCCC2)Cc2ccccc2)c(O)c1	-	0	-	0	-	60
CCOC(=O)c1cccc(N2C(N)=NC(N)=NC2(C)C)c1	0	91	0	0	0	0
O=C(CCC(=O)N1CCN(c2ccc(O)cc2)CC1)c1ccc(Br)cc1	101	0	0	?	0	0
COc1ccc(S(=O)(=O)NCC(c2ccc(F)cc2)N2CCN(C)CC2)cc1 (configuration not stated)	-	50.1	0	0	0	0
CCOc1ccc(C(=O)CCC(=O)N2CCN(c3ccc(O)cc3)CC2)cc1	81	-	0	-	0	-
CCOC(=O)c1ccc(CC2S/C(=C(\C#N)C(C)=O)NC2=O)cc1 (configuration not stated)	0	0	0	0	0	0
CCOC(=O)c1ccc(NC(=O)NCc2cccnc2)cc1	0	0	0	0	101	0
Cc1nc(N)c(C#N)c(-c2ccc3c(c2)OCO3)c1C	0	0	0	0	0	0
CC(C)C[C@@]12C(=O)N(c3cccc(F)c3)C(=O)N1[C@H](c1ccc(Br)cc1)[C@@H]1C(=O)N(C(C)(C)C)C(=O)[C@@H]12	0	0	0	0	0	0
O=C(Cc1c2ccccc2nc2ccccc12)c1ccccc1	0	0	0	0	0	0
